In ChEMBL document CHEMBL3877303 (J Med Chem, 2017):

Experiments:
[1] = biological target: T1, Mast/stem cell growth factor receptor Kit (Homo sapiens, UniProt P10721); conditions: BaF3
[2] = Growth inhibition of mouse BAF3 cells measured after 72 hrs by CellTiter-Glo or CCK8 assay; assay type: cell-based
Outline: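 Cells at 1 to 2.5×10^4 cells/mL were incubated with a range of compound concentrations for 72 h. Viability was read by CellTiter-Glo luminescence or CCK-8 absorbance (450/655 nm) and normalized to DMSO control. GI50 came from curve fitting, with triplicate testing.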

[3] = biological target: BCR/ABL p210 fusion protein (Homo sapiens, UniProt A1Z199); assay: Inhibition of human BCR/ABL p210 fusion protein expressed in BAF3 cells assessed as growth inhibition measured after 72 hrs by CellTiter-Glo or CCK8 assay; assay type: cell-based
Outline: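 Seeded at 1 to 2.5×10^4 cells/mL with various compound concentrations, 72 h. Viability read by CellTiter-Glo luminescence or CCK-8 absorbance (450/655 nm), normalized to DMSO control, GI50 from curve fit, triplicate testing.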

[4] = biological target: T1, Mast/stem cell growth factor receptor Kit; assay: Inhibition of recombinant C-terminal polyhistidine-tagged human c-KIT expressed in mammalian expression system using Tyr 06 peptide as substrate measured after 1hr by FRET based Z'Lyte assay

T1 sequence (P10721 whole entry): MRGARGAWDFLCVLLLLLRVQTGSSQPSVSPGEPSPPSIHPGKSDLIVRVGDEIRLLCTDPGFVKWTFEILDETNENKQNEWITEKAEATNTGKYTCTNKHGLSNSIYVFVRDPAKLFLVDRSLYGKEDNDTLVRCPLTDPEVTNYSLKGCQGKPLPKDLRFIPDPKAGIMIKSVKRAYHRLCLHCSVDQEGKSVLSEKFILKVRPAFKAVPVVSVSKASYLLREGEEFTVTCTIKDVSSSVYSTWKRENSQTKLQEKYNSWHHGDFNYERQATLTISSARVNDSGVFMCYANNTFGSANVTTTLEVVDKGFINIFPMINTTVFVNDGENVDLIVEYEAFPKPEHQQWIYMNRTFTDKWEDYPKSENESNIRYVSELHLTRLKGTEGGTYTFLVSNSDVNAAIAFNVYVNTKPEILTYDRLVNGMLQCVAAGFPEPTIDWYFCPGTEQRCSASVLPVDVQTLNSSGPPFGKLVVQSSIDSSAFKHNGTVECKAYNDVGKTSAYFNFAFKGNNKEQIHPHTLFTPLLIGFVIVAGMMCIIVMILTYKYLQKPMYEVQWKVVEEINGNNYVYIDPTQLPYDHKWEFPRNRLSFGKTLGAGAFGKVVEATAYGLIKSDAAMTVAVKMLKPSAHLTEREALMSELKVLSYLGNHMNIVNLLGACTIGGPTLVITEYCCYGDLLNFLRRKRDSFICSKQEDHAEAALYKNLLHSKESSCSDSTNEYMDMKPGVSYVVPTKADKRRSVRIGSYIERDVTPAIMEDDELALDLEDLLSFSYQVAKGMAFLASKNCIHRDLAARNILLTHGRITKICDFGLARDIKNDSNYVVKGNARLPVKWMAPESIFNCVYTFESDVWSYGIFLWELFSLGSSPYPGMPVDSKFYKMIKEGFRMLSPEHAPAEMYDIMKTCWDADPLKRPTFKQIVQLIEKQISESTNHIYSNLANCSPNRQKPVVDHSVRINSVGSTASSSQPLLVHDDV
Sequence of BCR/ABL p210 fusion protein (A1Z199 1-97): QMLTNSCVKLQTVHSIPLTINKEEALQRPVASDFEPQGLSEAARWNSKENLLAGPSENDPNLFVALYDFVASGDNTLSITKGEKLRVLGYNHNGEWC

Row | SMILES | GI50 [1] [nM] | GI50 at 72 h [2] [nM] | GI50 [3] [nM] | IC50 [4] [nM]
1 | Cc1ccc(NC(=O)c2ccc(CN3CCN(C)CC3)c(C(F)(F)F)c2)cc1OC1CCN(C(=O)Cc2cccnc2)CC1 | 780 | 6490 | 5520 | 
2 | Cc1ccc(NC(=O)c2ccc(CN3CCN(C)CC3)c(C(F)(F)F)c2)cc1OC1CCN(S(=O)(=O)c2ccccc2)CC1 | 600 | 5100 | 4770 | 
3 | CCC(=O)N1CCC(Oc2cc(NC(=O)c3ccc(CN4CCN(C)CC4)c(C(F)(F)F)c3)ccc2C)CC1 | 300 | > 10000 | 998 | 
4 | Cc1ccc(NC(=O)c2ccc(CN3CCN(C)CC3)c(C(F)(F)F)c2)cc1OC1CCN(C(=O)c2cnc(N)nc2)CC1 | 200 | > 10000 | 168 | 
5 | Cc1ccc(NC(=O)c2ccc(CN3CCN(C)CC3)c(C(F)(F)F)c2)cc1OC1CCN(C(=O)c2ccoc2)CC1 | 270 | > 10000 | 153 | 
6 | Cc1cncc(C(=O)N2CCC(Oc3cc(NC(=O)c4ccc(CN5CCN(C)CC5)c(C(F)(F)F)c4)ccc3C)CC2)c1 | 28 | 800 | 79 | 214
7 | Cc1ccc(NC(=O)c2ccc(CN3CCN(C)CC3)c(C(F)(F)F)c2)cc1OC1CCN(C(=O)CN(C)C)CC1 | 1630 | > 10000 | 3070 | 
8 | Cc1ccc(NC(=O)c2ccc(CN3CCN(C)CC3)c(C(F)(F)F)c2)cc1OC1CCN(C(=O)c2cnc3ccccc3c2)CC1 | 320 | 1300 | 86 | 
9 | Cc1ccc(NC(=O)c2ccc(CN3CCN(C)CC3)c(C(F)(F)F)c2)cc1OC1CCN(C(=O)c2ccsc2)CC1 | 26 | 1480 | 135 | 
10 | Cc1ccc(NC(=O)c2ccc(CN3CCN(C)CC3)c(C(F)(F)F)c2)cc1OC1CCN(C(=O)c2ccncc2)CC1 | 170 | > 10000 | 88 | 256
11 | Cc1ccc(NC(=O)c2ccc(CN3CCN(C)CC3)c(C(F)(F)F)c2)cc1OC1CCN(C(=O)c2cccnc2)CC1 | 220 | > 10000 | 164 | 
12 | Cc1ccc(NC(=O)c2ccc(CN3CCN(C)CC3)c(C(F)(F)F)c2)cc1OC1CCN(C(=O)c2cnccc2C)CC1 | 210 | 2680 | 203 | 336
13 | Cc1ccc(NC(=O)c2ccc(CN3CCN(C)CC3)c(C(F)(F)F)c2)cc1OC1CCN(c2ncccn2)CC1 | 2500 | 8100 | 3220 | 
14 | COc1ccc(NC(=O)c2ccc(CN3CCN(C)CC3)c(C(F)(F)F)c2)cc1OC1CCN(C(=O)c2cccnc2)CC1 | > 10000 | > 10000 | 8410 | 
15 | Cc1ccc(NC(=O)c2ccc(CN3CCN(C)CC3)c(C(F)(F)F)c2)cc1OC1CCN(C(=O)c2ccc(=O)[nH]c2)CC1 | 1600 | > 10000 | 1970 | 
16 | C=CC(=O)N1CCC(Oc2cc(NC(=O)c3ccc(CN4CCN(C)CC4)c(C(F)(F)F)c3)ccc2C)CC1 |  | > 10000 | 427 | 
17 | COc1cc2ncnc(N3CCC(Oc4cc(NC(=O)c5ccc(CN6CCN(C)CC6)c(C(F)(F)F)c5)ccc4C)CC3)c2cc1OC | 190 | 1200 | 773 | 
18 | Cc1ccc(NC(=O)c2ccc(CN3CCN(C)CC3)c(C(F)(F)F)c2)cc1OCC1CN(C(=O)c2cccnc2)C1 | 2860 | 1070 | 5400 | 
19 | Cc1ccc(NC(=O)c2ccc(CN3CCN(C)CC3)c(C(F)(F)F)c2)cc1OC1CCN(C(=O)c2cccnc2Cl)CC1 | 62 | 2720 | 2760 | 
20 | Cc1ccc(NC(=O)c2ccc(CN3CCN(C)CC3)c(C(F)(F)F)c2)cc1OC1CCN(C(=O)c2ccccc2)CC1 | 550 | 4730 | 635 | 
21 | Cc1ccc(NC(=O)c2ccc(CN3CCN(C)CC3)c(C(F)(F)F)c2)cc1OC1CCN(C(=O)c2cncc(Cl)c2)CC1 | 37 | 2870 | 219 | 
22 | Cc1ccc(NC(=O)c2ccc(CN3CCN(C)CC3)c(C(F)(F)F)c2)cc1OCCNC(=O)c1cccnc1 | 3300 | > 10000 | 1550 | 
23 | Cc1ccc(NC(=O)c2ccc(CN3CCN(C)CC3)c(C(F)(F)F)c2)cc1OC1CCN(C(=O)c2ccccn2)CC1 | 200 | > 10000 | 72 | 644
24 | Cc1ccc(NC(=O)c2ccc(CN3CCN(C)CC3)c(C(F)(F)F)c2)cc1OC1CCN(C(=O)c2cccnc2C)CC1 | 370 | 540 | 2210 | 
25 | Cc1ccc(NC(=O)c2ccc(CN3CCN(C)CC3)cc2)cc1OC1CCN(C(=O)c2cccnc2)CC1 | > 5000 | > 10000 | 8780 | 
26 | Cc1ccc(NC(=O)c2ccc(CN3CCN(C)CC3)c(C(F)(F)F)c2)cc1OC1CCN(C(=O)c2cccnc2F)CC1 | 63 | 1520 | 2000 | 
27 | Cc1ccc(NC(=O)c2ccc(CN3CCN(C)CC3)c(C(F)(F)F)c2)cc1OCC1CCN(C(=O)c2cccnc2)C1 (configuration not stated) | 3820 | 3980 | 4940 | 
28 | CN1CCN(Cc2ccc(C(=O)Nc3ccc(Cl)c(OC4CCN(C(=O)c5cccnc5)CC4)c3)cc2C(F)(F)F)CC1 | 340 | > 10000 | 253 | 
